# Source: PubChem BioAssay (Sanford-Burnham Center for Chemical Genomics)
# Hits are enriched below; roughly 0.72% of the tested compounds scored in any of these assays.
# bIAP activator = bovine intestinal alkaline phosphatase activators, primary screen, biochemical, bovine IAP, CDP-star luminescence | alkaline phosphatase, intestinal [Bos taurus] | purified bovine IAP, 30 min; hits give high values; fold of DMSO-control signal, blank-subtracted | activation factor at 20 µM | 0.17% of 200,000 active | AID 1016, 2008;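 active = activation factor of 2 or more at 20 µM, a signal rise over negative controls twice the positive control's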
# hIAP activ = human IAP activators, primary screen, biochemical, luminescence, uHTS; purified human IAP, CDP-Star luminescence, 30 min; hits give high values; 1 = vehicle-only enzyme, 0 = enzyme-free background; activation factor at 10 µM; 0.16% of 330,000 active;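 active = activation factor of the enzyme at least 2-fold when tested at 20 µM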
# Target sequence (P09923 whole entry, looked up): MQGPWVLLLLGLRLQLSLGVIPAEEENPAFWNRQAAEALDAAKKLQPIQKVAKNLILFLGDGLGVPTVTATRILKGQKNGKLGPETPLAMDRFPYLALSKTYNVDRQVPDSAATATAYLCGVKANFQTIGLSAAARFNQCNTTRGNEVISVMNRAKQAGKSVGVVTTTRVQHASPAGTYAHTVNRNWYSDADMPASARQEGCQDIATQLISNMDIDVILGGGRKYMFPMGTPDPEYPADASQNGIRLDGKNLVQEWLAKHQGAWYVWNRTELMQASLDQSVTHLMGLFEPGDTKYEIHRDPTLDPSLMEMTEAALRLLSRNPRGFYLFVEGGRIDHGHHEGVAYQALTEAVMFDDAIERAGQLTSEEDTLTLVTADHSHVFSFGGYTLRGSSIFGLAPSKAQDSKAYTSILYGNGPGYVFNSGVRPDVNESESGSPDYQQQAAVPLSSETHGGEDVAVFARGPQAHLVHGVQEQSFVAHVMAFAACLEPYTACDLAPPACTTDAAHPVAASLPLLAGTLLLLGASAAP
# mIAP act = activators of mouse IAP, primary screen, biochemical, luminescence, uHTS. AID 2805, 2010. intestinal alkaline phosphatase [Mus musculus]. muIAP, CDP-Star luminescence, 30 min; hits give high values; 1 = vehicle-only enzyme signal, 0 = enzyme-free wells. activation factor at 10 µM. 0.24% of 330,000 active;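 active = activation factor of at least 2 at 20 µM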
#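 also added = chemiluminescent substrate CDP-Star | test system = mouse IAP enzyme | signal = chemiluminescence readout | compound = DMSO-dissolved test compounds | incubation = 30 min at room temperature | benchmarks = DMSO wells, no-enzyme wells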
# mIAP inh = inhibitors of mouse IAP, primary screen, biochemical, luminescence, uHTS; intestinal alkaline phosphatase [Mus musculus]; purified mouse IAP, CDP-Star luminescence, 30 min; inhibition, % at 10 µM; 0.2% of 330,000 active; AID 2806, 2010;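 active = inhibition of at least 40% at 10 µM in the primary screen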
# hIAP inh = human IAP inhibitors, primary screen, biochemical, luminescence, uHTS; Intestinal-type alkaline phosphatase (Homo sapiens), P09923; purified IAP, CDP-Star luminescence, 30 min; inhibition, % at 10 µM; 0.12% of 330,000 active; AID 2544, 2010;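 active = inhibition reaching a set limit with compound at 10 µM in the primary screen, cut at about 35% in these data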
# bIAP inhibitor = bovine intestinal alkaline phosphatase inhibitors, primary screen, selectivity assay for TNAP inhibitor project, biochemical, bovine IAP, CDP-star luminescence | inhibition, % at 20 µM | purified bovine IAP, 30 min | 190,000 tested, under 10 active | alkaline phosphatase, intestinal [Bos taurus];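 active = over 50% inhibition of intestinal alkaline phosphatase at 20 µM in the single-dose screen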
#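 test system = bovine IAP enzyme | medium = DEA buffer 100 mM, pH 9.8, with MgCl2 1.0 mM, ZnCl2 0.02 mM | detection = luminescence | dosing = single compound dose of 20 µM, 2% DMSO final | incubation = 30 min reaction at room temperature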
# mIAP inh conf = inhibitors of mouse IAP, confirmation, biochemical, luminescence, single concentration | purified mouse IAP, CDP-Star luminescence, 30 min | shares compounds with mIAP inh | inhibition, % at 10 µM | 4.7% of 11,000 active;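 active = inhibition of at least 40% at 10 µM in either of the two replicates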
# Hits are given with their value; n = inactive; x = no result shown.
SMILES,bIAP activator,hIAP activ,mIAP act,mIAP inh,hIAP inh,bIAP inhibitor,mIAP inh conf
Cc1c2cc(O)c(=O)cc-2oc2cc(O)c(O)cc12,n,n,n,73.0,n,x,85.6
Cc1cc(/C=C2\SC(=S)NC2=O)c(C)n1-c1ccccc1,x,n,n,43,n,x,48
CCOc1ccccc1NC(=O)CN1CCC(NC(=O)Nc2ccccc2)CC1,x,n,3.49,n,n,x,n
CC(=O)c1ccc(N2CCN(S(=O)(=O)c3ccc4c(c3)NC(=O)CO4)CC2)cc1,x,n,n,n,n,x,x
O=C(NNC(=O)c1ccc(O)cc1O)c1ccc(-c2ccccc2)cc1,x,n,n,42.9,n,x,40.1
Cc1ccc(CNC(=O)c2cc(-c3ccccc3)nn2Cc2cc(C)no2)cc1,x,n,2.21,n,n,x,n
CCc1cc(Cn2nc(-c3ccccc3)cc2C(=O)NCc2ccccc2OC)on1,x,n,2.59,n,n,x,n
Oc1c(C=C2N=c3ccccc3=N2)sc(=S)n1-c1ccc(F)cc1,n,n,n,n,n,n,38
COCCn1nnnc1C(c1cc2cc(C)ccc2[nH]c1=O)N1CCCCCC1 (centres undefined),n,n,n,67.1,n,n,70.4
CCOC(=O)C1=C(C)Nc2ccccc2N=C1NC(=O)C1CCN(C(=O)c2ccccc2C)CC1,x,n,n,n,n,x,x
Cc1cccc(NC(=S)NC2CCSc3ccccc32)c1 (centres undefined),x,n,4.3,n,n,x,n
C#CCOCCOCCOCCNc1nc(N2CCN(C(=O)CCCCCCCCCCNC(=O)[C@H]([C@@H](C)CC)n3cc(CCCCN=C(N)N)nn3)CC2)nc(N2CCN(C(=O)CCCCCCCCCCNC(=O)[C@H](CO)n3cc(CCCCCN)nn3)CC2)n1,x,n,6.4,n,n,x,n
CCOC(=O)C1ON2CCCCC2C1(O)C(F)(F)F (centres undefined),n,n,n,n,n,n,x
C[C@@H](CN=[N+]=[N-])CN1CC[C@H](C(C)(C)C)CCC1=O,x,n,n,n,n,x,x
C=CCc1cc(Cl)ccc1OC(=O)Nc1cccc(Cl)c1,x,n,3.02,n,n,x,n
O=c1c2c3c(sc2[nH]c(=S)n1Cc1ccco1)CCC3,x,n,n,59,n,x,64
CC(C)[C@H](NC(=O)c1ccc(Br)cc1)C(=O)NC1CCCCC1,x,n,n,n,n,x,x
O=C(NC(c1ccccc1)c1ccccc1)c1ccc(CO)cc1,x,n,n,n,n,x,x
O=C(/C=C/c1ccco1)NC(=S)Nc1ccc(C(=O)O)cc1,x,n,n,43,n,x,67
CC(=O)Nc1ccc(NC(=O)c2c(-c3ccccc3)noc2C)cn1,x,n,n,n,n,x,x
COc1ccc(S(=O)(=O)N(C)C[C@H]2Oc3ccc(NC(=O)Nc4ccccc4)cc3C(=O)N([C@H](C)CO)C[C@@H]2C)cc1,x,n,3.1,n,n,x,n
O=C(Nc1ccnn1C1CCN(Cc2ccccc2)CC1)C1CCCC1,x,n,n,n,n,x,x
CCOP(=O)(OCC)C(NC(=O)Nc1ccc(Cl)cc1)C(N)=O (centres undefined),n,n,n,n,n,n,x
CC(=O)Nc1ccc(Sc2ccccc2C(=O)O)cn1,x,n,n,n,n,x,x
Cc1ccc(NC(=O)COC(=O)Cn2cnc3ccccc32)c(C)c1,x,n,n,n,n,x,x
SMILES,bIAP activator,hIAP activ,mIAP act,mIAP inh,hIAP inh,bIAP inhibitor,mIAP inh conf
CN(C)c1nc(NC(C)(C)C)nc(SCC(=O)Nc2ccccc2)n1,n,n,n,n,n,n,x
O=C(COc1ccc2c(-c3ccccc3)cc(=O)oc2c1)NC1CCS(=O)(=O)C1 (centres undefined),x,n,n,n,n,x,x
Cc1ccc(N2CSC3=C(C#N)C(c4cccs4)CC(=O)N3C2)cc1 (centres undefined),n,n,n,46,n,n,46
O=C(CN1C(=O)/C(=C/c2ccco2)SC1=S)Nc1ccc(C(=O)O)c(O)c1,x,n,n,67,n,x,86
CCN(C(=O)COC(=O)CC1CCCCC1)c1c(N)n(Cc2ccccc2)c(=O)[nH]c1=O,x,n,n,n,n,x,x
Cc1ccc(O)c(NC(=O)CSc2n[nH]c(-c3ccccc3)n2)c1,x,n,n,n,n,x,x
CCn1c(SC(C)C(=O)NCC2CCCO2)nc2ccccc21 (centres undefined),x,n,n,n,n,x,x
Cc1ccccc1NC(=S)NCc1ccc2c(c1)cc(C)n2C,n,n,n,n,n,n,x
Cc1cc(=O)[nH]c(N/N=C/c2ccc(O)c(O)c2)n1,x,n,n,43,n,x,45
O=C(Nc1ccc2cn[nH]c2c1)c1ccc(Cl)c(S(=O)(=O)N2CCOCC2)c1,n,n,n,n,n,x,x
Nc1c(N)c2ccccc2oc1=O,n,n,n,n,n,n,x
COc1ccc(OC)c(N(C)S(=O)(=O)c2ccc3c(c2)N(C(C)=O)CCO3)c1,x,n,n,n,n,x,x
CC1=NN2C(=N)/C(=C\c3ccc(SCc4ccccc4)o3)C(=O)N=C2S1,n,n,n,n,n,n,x
Cc1ccc(/C=C/C2=Cc3c(sc(NC(=O)CSc4n[nH]c(N)n4)c3C#N)C(C)(C)C2)o1,n,n,n,46.9,n,n,50.8
C/C(=N\NC(=O)c1cc(O)cc(O)c1)c1ccc(NC(=O)Cc2ccccc2)cc1,x,n,n,50.5,n,x,56.8
CC1(C)Cc2c(cnn2-c2cccc(F)c2)C(NC(=O)C2CCOCC2)C1 (centres undefined),x,n,n,n,n,x,x
OC1CCC(NC(=S)Nc2ccc(SC(F)F)cc2)CC1 (centres undefined),n,n,n,n,n,n,x
Nc1nc(-c2cccs2)cs1,n,n,n,46,n,n,52
NC(=O)CC1Nc2cccc3cccc(c23)NC1=O (centres undefined),n,n,n,40.8,n,n,50.4
FC(F)Sc1ccc(NC(=S)NC2CCC(NC(=S)Nc3ccc(SC(F)F)cc3)CC2)cc1 (centres undefined),n,n,2.45,n,n,n,n
COc1ccc(CNC(=O)C2CCN(S(=O)(=O)c3cccc4nsnc34)CC2)cc1,x,n,n,n,n,x,x
CSCC[C@H](NC(=O)C1CCN(S(=O)(=O)c2ccc(C)cc2C)CC1)c1nc2ccccc2[nH]1,x,n,2.55,n,n,x,n
COc1ccc(C2=NOC(Cn3nc(-c4ccccc4)cc3C(=O)NCc3cccc(Br)c3)C2)cc1 (centres undefined),x,n,3.76,n,n,x,n
Cc1cc(C)cc(OCCn2ccnc2)c1,x,n,n,n,n,x,x
C#CCOCCOCCOCCNc1nc(N2CCN(C(=O)CCCCCCCCCCNC(=O)Cn3cc(C[C@@H](C)O)nn3)CC2)nc(N2CCN(C(=O)CCCCCCCCCCNC(=O)[C@H](CCCN=C(N)N)n3cc(C[C@@H](C)CC)nn3)CC2)n1,x,n,4.9,n,n,x,n
